Where “and” joins values, the source holds several entries; their conditions need not be identical. Identical values can stand only once.
Assays:
SV3T3 [1] = conditions: Mus musculus
L1210 [2] = conditions: Mus musculus
SV3T3 [3] = assay: Compound level in 72 hr DFMO (5 mM)-treated SV3T3 cells after exposure to 25 uM 1-methylspermidine; format: functional, cell-based; conditions: Mus musculus
How it was run: (§1)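 SV-3T3 fibroblasts (experiment A) held in 5 mM DFMO for 72 h before polyamine addition and throughout a further 72 h. Intracellular polyamines expressed as nmol/mg protein (detection limit 0.05). SD from at least four separate experiments, or duplicate where no SD is given.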

[4] = Retention time was determined; format: ADME
SV3T3 [5] = assay: Compound level in 96 hr DFMO (5 mM)-treated SV3T3 cells after exposure to 25 uM 1,12-dimethylspermine; format: functional, cell-based; conditions: Mus musculus
HT-29 [6] = assay: Compound level in 72 hr DFMO (5 mM)-treated HT-29 cells after exposure to 10 uM spermidine; format: functional, cell-based; conditions: Homo sapiens
How it was run: (§2)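 HT29 cells pretreated with 5 mM DFMO for 120 h, then polyamine added and culture continued with DFMO for 72 h (experiment A); refed at 96 h. Cellular polyamine content given as nmol/mg protein (detection limit 0.2). SD from at least four separate experiments.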

SV3T3 [7] = conditions: Mus musculus; remark: listed apart in the source
SV3T3 [8] = assay: Compound level in 72 hr DFMO (5 mM)-treated SV3T3 cells after exposure to 1 uM 1,12-dimethylspermine; conditions: Mus musculus
HT-29 [9] = assay: Compound level in 72 hr DFMO (5 mM)-treated HT-29 cells after exposure to 10 uM 1,12-dimethylspermine; format: functional, cell-based; conditions: Homo sapiens, in the assay text read “120 hr” for “72 hr”
How it was run: (§3)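 HT29 experiment B: 5 mM DFMO for 120 h before addition and throughout a further 96 h; refed at 96 h. Cells without DFMO cultured 96 h in total. Polyamines measured as nmol/mg protein (detection limit 0.2). SD from at least four separate experiments.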

HT-29 [10] = assay: Compound level in DFMO-treated HT-29 cells at 0 h; format: functional, cell-based; conditions: Homo sapiens
L1210 [11] = assay: Compound level in 72 hr DFMO (5 mM)-treated L1210 cells after exposure to 10 uM 1,12-dimethylspermine; format: functional, cell-based; conditions: Mus musculus
How it was run: (§4)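 L1210 cells held in 5 mM DFMO for 72 h before polyamine addition and through a further 72 h, refed at 72 h; controls without DFMO cultured 72 h in total. Intracellular polyamines reported as nmol/mg protein (detection limit 0.2). Mean ± SD from at least four separate experiments.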

L1210 [12] = assay: Compound level in 72 h DFMO (5 mM)-treated L1210 cells after exposure to 10 uM spermine; format: functional, cell-based; conditions: Mus musculus
How it was run: as §4

SV3T3 [13] = assay: Compound level in 96 hr DFMO (5 mM)-treated SV3T3 cells after exposure to 10 uM 1,12-dimethylspermine; format: functional, cell-based; conditions: Mus musculus
L1210 [14] = assay: Compound level in 72 hr DFMO (5 mM)-treated L1210 cells after exposure to 10 uM spermidine; format: functional, cell-based; conditions: Mus musculus
How it was run: as §4

SV3T3 [15] = assay: Compound level in SV3T3 cells after 96 hr; format: functional, cell-based; conditions: Mus musculus
SV3T3 [16] = assay: Compound level in 72 h DFMO (5 mM)-treated SV3T3 cells after exposure to 10 uM 1-methylspermidine; format: functional, cell-based; conditions: Mus musculus
How it was run: as §1

SV3T3 [17] = assay: Compound level in 72 hr DFMO (5 mM)-treated SV3T3 cells after exposure to 1 uM 1-methylspermidine; format: functional, cell-based; conditions: Mus musculus
How it was run: as §1

HT-29 [18] = assay: Compound level in 72 hr DFMO (5 mM)-treated HT-29 cells after exposure to 25 uM 1,12-dimethylspermine; format: functional, cell-based; conditions: Homo sapiens, in the assay text read “120 hr” for “72 hr”
How it was run: as §3

SV3T3 [19] = assay: Compound level in 96 hr DFMO (5 mM)-treated SV3T3 cells after exposure to 25 uM spermine; format: functional, cell-based; conditions: Mus musculus
SV3T3 [20] = assay: Compound level in 72 hr DFMO (5 mM)-treated SV3T3 cells after exposure to 25 uM 1-methylspermine; format: functional, cell-based; conditions: Mus musculus
How it was run: as §1

L1210 [21] = assay: Compound level in 72 hr DFMO (5 mM)-treated L1210 cells after exposure to 10 uM 1-methylspermine; format: functional, cell-based; conditions: Mus musculus
How it was run: as §4

HT-29 [22] = assay: Compound level in HT-29 cells after 72 h; format: functional, cell-based; conditions: Homo sapiens
Homo sapiens = organism: Homo sapiens; assay: Compound level in DFMO-treated HT-29 cells after 96 h; format: functional, cell-based
How it was run: as §3

SV3T3 [23] = assay: Compound level in 72 hr DFMO (5 mM)-treated SV3T3 cells after exposure to 10 uM spermine; format: functional, cell-based; conditions: Mus musculus
How it was run: as §1

SV3T3 [24] = assay: Compound level in 72 hr DFMO (5 mM)-treated SV3T3 cells after exposure to 1 uM 1-methylspermine; format: functional, cell-based; conditions: Mus musculus
How it was run: as §1

SV3T3 [25] = assay: Compound level in 72 hr DFMO (5 mM)-treated SV3T3 cells after exposure to 10 uM spermidine; format: functional, cell-based; conditions: Mus musculus
How it was run: as §1

L1210 [26] = assay: Compound level in 72 hr DFMO (5 mM)-treated L1210 cells after exposure to 10 uM 1-methylspermidine; format: functional, cell-based; conditions: Mus musculus
How it was run: as §4

HT-29 [27] = assay: Compound level in 72 hr DFMO (5 mM)-treated HT-29 cells after exposure to 25 uM 1-methylspermine; format: functional, cell-based; conditions: Homo sapiens
How it was run: as §2

HT-29 [28] = assay: Compound level in 72 hr DFMO (5 mM)-treated HT-29 cells after exposure to 10 uM spermine; format: functional, cell-based; conditions: Homo sapiens
How it was run: as §2

HT-29 [29] = assay: Compound level in HT-29 cells after 96 h; format: functional, cell-based; conditions: Homo sapiens
How it was run: as §3

L1210 [30] = assay: Compound level in L1210 cells after 72 h; format: functional, cell-based; conditions: Mus musculus
How it was run: as §4

L1210 [31] = assay: Compound level in DFMO-treated L1210 cells at 0 h; format: functional, cell-based; conditions: Mus musculus
How it was run: as §4

HT-29 [32] = assay: Compound level in 72 hr DFMO (5 mM)-treated HT-29 cells after exposure to 25 uM 1-methylspermidine; format: functional, cell-based; conditions: Homo sapiens
How it was run: as §2

SV3T3 [33] = assay: Compound level in 72 hr DFMO (5 mM)-treated SV3T3 cells after exposure to 10 uM 1-methylspermine; format: functional, cell-based; conditions: Mus musculus
How it was run: as §1

HT-29 [34] = assay: Compound level in 72 hr DFMO (5 mM)-treated HT-29 cells after exposure to 10 uM 1-methylspermine; format: functional, cell-based; conditions: Homo sapiens
How it was run: as §2

HT-29 [35] = assay: Compound level in 96 hr DFMO (5 mM)-treated HT-29 cells after exposure to 10 uM spermine; format: functional, cell-based; conditions: Homo sapiens
HT-29 [36] = assay: Compound level in 72 hr DFMO (5 mM)-treated HT-29 cells after exposure to 10 uM 1-methylspermidine; format: functional, cell-based; conditions: Homo sapiens
How it was run: as §2

SV3T3 [37] = assay: Compound level in DFMO-treated SV3T3 cells at 0 h; format: functional, cell-based; conditions: Mus musculus
How it was run: as §1

HT-29 [38] = assay: Compound level in 72 hr DFMO (5 mM)-treated HT-29 cells after exposure to 15 uM spermine; format: functional, cell-based; conditions: Homo sapiens
How it was run: as §2

HT-29 [39] = assay: Compound level in DFMO-treated HT-29 cells after 72 h; format: functional, cell-based; conditions: Homo sapiens
How it was run: as §2

SV3T3 [40] = conditions: Mus musculus; remark: listed apart in the source
SV3T3 [41] = conditions: Mus musculus; remark: listed apart in the source
HT-29 [42] = assay: Compound level in 72 h DFMO (5 mM)-treated HT-29 cells after exposure to 25 uM spermidine; format: functional, cell-based; conditions: Homo sapiens
SV3T3 [43] = assay: Compound level in 96 hr DFMO (5 mM)-treated SV3T3 cells after exposure to 10 uM spermine; format: functional, cell-based; conditions: Mus musculus

- tR [4]: 40 min
SMILES: NCCCNCCCCNCCCN [SPERMINE]
- Level (nM (mg of protein)-1) (SV3T3 [1]): 14.3
- Level (nM (mg of protein)-1) (L1210 [2]): 7.3
- Level (nM (mg of protein)-1) (SV3T3 [3]): 0.3
- Level (nM (mg of protein)-1) (SV3T3 [5]): 1
- Level (nM (mg of protein)-1) (HT-29 [6]): 10.3
- Level (nM (mg of protein)-1) (SV3T3 [7]): 13.5
- Level (nM (mg of protein)-1) (SV3T3 [8]): 7.8
- Level (nM (mg of protein)-1) (HT-29 [9]): 0.9
- Level (nM (mg of protein)-1) (HT-29 [10]): 5.4 and 7.1
- Level (nM (mg of protein)-1) (L1210 [11]): 3.2
- Level (nM (mg of protein)-1) (L1210 [12]): 35.6
- Level (nM (mg of protein)-1) (SV3T3 [13]): 3.3
- Level (nM (mg of protein)-1) (L1210 [14]): 16.3
- Level (nM (mg of protein)-1) (SV3T3 [15]): 7.1
- Level (nM (mg of protein)-1) (SV3T3 [16]): 0.4
- Level (nM (mg of protein)-1) (SV3T3 [17]): 3.8
- Level (nM (mg of protein)-1) (HT-29 [18]): 0.7
- Level (nM (mg of protein)-1) (SV3T3 [19]): 31.5
- Level (nM (mg of protein)-1) (SV3T3 [20]): 0.8
- Level (nM (mg of protein)-1) (L1210 [21]): 1.7
- Level (nM (mg of protein)-1) (HT-29 [22]): 10.5
- Level (nM (mg of protein)-1) (Homo sapiens): 4.4
- Level (nM (mg of protein)-1) (SV3T3 [23]): 20.6
- Level (nM (mg of protein)-1) (SV3T3 [24]): 3.5
- Level (nM (mg of protein)-1) (SV3T3 [25]): 9.5
- Level (nM (mg of protein)-1) (L1210 [26]): 1.1
- Level (nM (mg of protein)-1) (HT-29 [27]): 0.8
- Level (nM (mg of protein)-1) (HT-29 [28]): 21.5
- Level (nM (mg of protein)-1) (HT-29 [29]): 17.8
- Level (nM (mg of protein)-1) (L1210 [30]): 9.1
- Level (nM (mg of protein)-1) (L1210 [31]): 13.4
- Level (nM (mg of protein)-1) (HT-29 [32]): 1.2
- Level (nM (mg of protein)-1) (SV3T3 [33]): 0.3
- Level (nM (mg of protein)-1) (HT-29 [34]): 0.7
- Level (nM (mg of protein)-1) (HT-29 [35]): 21.5
- Level (nM (mg of protein)-1) (HT-29 [36]): 1.1
- Level (nM (mg of protein)-1) (SV3T3 [37]): 9.3 and 7.8
- Level (nM (mg of protein)-1) (HT-29 [38]): 21.7
- Level (nM (mg of protein)-1) (HT-29 [39]): 3.8
- Level (nM (mg of protein)-1) (SV3T3 [40]): 11.5
- Level (nM (mg of protein)-1) (SV3T3 [41]): 7.7
- Level (nM (mg of protein)-1) (HT-29 [42]): 9
- Level (nM (mg of protein)-1) (SV3T3 [43]): 24.5
